Measurements as given in ChEMBL document CHEMBL1821569, “Synthesis of novel 1,2,5-trisubstituted benzimidazoles as potential antitumor agents” (2011).

How the values were obtained:
Assay type in all cases: functional
[1] = test system: HT-29; assay: Antitumor activity against human HT-29 cells after 48 hrs by SRB assay; conditions: HT-29, 48 h
Outline: (§1)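 NCI 60-cell-line secondary screen. Cells were exposed continuously to drug for 48 h at five concentration levels (100, 10, 1.0, 0.1 and 0.01). Growth was estimated by sulforhodamine B protein staining. GI50 is the concentration giving a 50% reduction in net protein increase versus untreated control cells over the incubation. TGI (total growth inhibition) and LC50 (50% cell kill) were also derived.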

[2] = test system: Malme-3M; assay: Antitumor activity against human MALME-3M cells after 48 hrs by SRB assay; outline: as §1
[3] = test system: NCI-H226; assay: Antitumor activity against human NCI-H226 cells after 48 hrs by SRB assay; conditions: NCI-H226, 48 h; outline: as §1
[4] = test system: ACHN; assay: Antitumor activity against human ACHN cells after 48 hrs by SRB assay; outline: as §1
[5] = test system: SF-295; assay: Antitumor activity against human SF295 cells after 48 hrs by SRB assay; conditions: SF-295, 48 h; outline: as §1
[6] = test system: DU-145; assay: Antitumor activity against human DU145 cells after 48 hrs by SRB assay; conditions: DU-145, 48 h; outline: as §1
[7] = test system: A549; assay: Antitumor activity against human A549 cells after 48 hrs by SRB assay; conditions: A549, 48 h; outline: as §1
[8] = test system: 786-0; assay: Antitumor activity against human 786-0 cells after 48 hrs by SRB assay; conditions: 786-0, 48 h; outline: as §1
[9] = test system: COLO 205; assay: Antitumor activity against human COLO205 cells after 48 hrs by SRB assay; conditions: COLO 205, 48 h; outline: as §1
[10] = test system: HOP-62; assay: Antitumor activity against human HOP62 cells after 48 hrs by SRB assay; conditions: HOP-62, 48 h; outline: as §1
[11] = test system: NCI-H460; assay: Antitumor activity against human NCI-H460 cells after 48 hrs by SRB assay; conditions: NCI-H460, 48 h; outline: as §1
[12] = test system: NCI/ADR-RES; assay: Antitumor activity against human NCI/ADR-RES cells after 48 hrs by SRB assay; outline: as §1
[13] = test system: SNB-19; assay: Antitumor activity against human SNB19 cells after 48 hrs by SRB assay; conditions: SNB-19, 48 h; outline: as §1
[14] = test system: HCT-116; assay: Antitumor activity against human HCT116 cells after 48 hrs by SRB assay; conditions: HCT-116, 48 h; outline: as §1
[15] = test system: UO-31; assay: Antitumor activity against human UO31 cells after 48 hrs by SRB assay; conditions: UO-31, 48 h
Outline: (§2)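 NCI 60-cell-line secondary screen. Continuous 48 h exposure at five concentration levels. Cell growth estimated by sulforhodamine B protein staining. GI50 taken as the concentration giving 50% reduction in net protein increase relative to untreated control cells over the incubation. TGI (total growth inhibition) and LC50 (50% cell kill) were also derived.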

[16] = test system: TK-10; assay: Antitumor activity against human TK10 cells after 48 hrs by SRB assay; conditions: TK-10, 48 h; outline: as §2
[17] = test system: MDA-MB-468; assay: Antitumor activity against human MDA-MB-468 cells after 48 hrs by SRB assay; conditions: MDA-MB-468, 48 h; outline: as §1
[18] = test system: PC-3; assay: Antitumor activity against human PC3 cells after 48 hrs by SRB assay; conditions: PC-3, 48 h; outline: as §1
[19] = test system: HCC 2998; assay: Antitumor activity against human HCC2998 cells after 48 hrs by SRB assay; conditions: HCC 2998, 48 h, read-out: LC50 (the source's name)
Outline: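 NCI 60-cell-line secondary screen: continuous drug exposure for 48 h at five concentration levels (100, 10, 1.0, 0.1 and 0.01). Cell growth was estimated by sulforhodamine B (SRB) protein staining. GI50 is the concentration giving a 50% reduction in net protein increase relative to untreated control cells during the incubation. TGI and LC50 were derived from the same data.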

[20] = test system: SK-MEL-28; assay: Antitumor activity against human SK-MEL-28 cells after 48 hrs by SRB assay; conditions: SK-MEL-28, 48 h; outline: as §1
[21] = test system: K562; assay: Antitumor activity against human K562 cells after 48 hrs by SRB assay; conditions: K562, 48 h; outline: as §1
[22] = test system: M14; assay: Antitumor activity against human M14 cells after 48 hrs by SRB assay; conditions: M14, 48 h; outline: as §1
[23] = test system: EKVX; assay: Antitumor activity against human EKVX cells after 48 hrs by SRB assay; outline: as §1
[24] = test system: KM12; assay: Antitumor activity against human KM12 cells after 48 hrs by SRB assay; conditions: KM12, 48 h; outline: as §1
[25] = test system: SR; assay: Antitumor activity against human SR cells after 48 hrs by SRB assay; outline: as §2
[26] = Antitumor activity against human Hs 578T cells after 48 hrs by SRB assay; outline: as §1
[27] = test system: OVCAR-5; assay: Antitumor activity against human OVCAR5 cells after 48 hrs by SRB assay; conditions: OVCAR-5, 48 h; outline: as §1
[28] = test system: UACC-62; assay: Antitumor activity against human UACC62 cells after 48 hrs by SRB assay; conditions: UACC-62, 48 h; outline: as §2
[29] = test system: MDA-MB-231; assay: Antitumor activity against human MDA-MB-231 cells after 48 hrs by SRB assay; conditions: MDA-MB-231, 48 h; outline: as §1
[30] = test system: OVCAR-8; assay: Antitumor activity against human OVCAR8 cells after 48 hrs by SRB assay; conditions: OVCAR-8, 48 h; outline: as §1
[31] = read-out: LC50 (the source's name)

In the case of `COC(=O)c1ccc2c(c1)nc(-c1cc3ccccc3[nH]c1=O)n2-c1cc(C(C)(C)C)[nH]n1`, the GI50 [1] is reported as 1340 nM, the LC50 (50% cell kill) [1] is reported as > 100 µM and the TGI [1] is reported as > 100 µM. The GI50 [2] was 2630 nM, the TGI [2] was > 100 µM and the CC50 [2, 31] was > 100 µM. For the same molecule, the GI50 [3] was 7 µM, the LC50 (50% cell kill) [3] was > 100 µM and the TGI [3] was > 100 µM. For the same molecule, the GI50 [4] was > 100 µM, the TGI [4] was > 100 µM and the CC50 [4, 31] was > 100 µM. For the same molecule, the GI50 [5] was 1230 nM, the TGI [5] was 25.5 µM and the CC50 [5, 31] was > 100 µM. For the same molecule, the GI50 [6] was 2370 nM, the TGI [6] was > 100 µM and the CC50 [6, 31] was > 100 µM. For the same molecule, the GI50 [7] was > 100 µM, the TGI [7] was > 100 µM and the CC50 [7, 31] was > 100 µM. For the same molecule, the GI50 [8] was 5.81 µM, the TGI [8] was > 100 µM and the CC50 [8, 31] was > 100 µM. The TGI [9] was > 100 µM, the CC50 [9, 31] was > 100 µM and the GI50 [10] was 996 nM. For the same molecule, the LC50 (concentration giving 50% cell kill) [10] was > 100 µM, the TGI [10] was > 100 µM and the GI50 [11] was 630 nM. The TGI [11] was > 100 µM, the CC50 [11, 31] was > 100 µM and the GI50 [12] was 5.29 µM. For the same molecule, the TGI [12] was > 100 µM, the CC50 [12, 31] was > 100 µM and the GI50 [13] was 7.59 µM. For the same molecule, the TGI [13] was > 100 µM, the CC50 [13, 31] was > 100 µM and the GI50 [14] was 1740 nM. The LC50 [14] was > 100 µM, the TGI [14] was > 100 µM and the GI50 [15] was 533 nM. The TGI [15] was > 100 µM, the CC50 [15, 31] was > 100 µM and the GI50 [16] was 16.9 µM. For the same molecule, the TGI [16] was 55.8 µM, the CC50 [16, 31] was > 100 µM and the GI50 [17] was 20.5 µM. For the same molecule, the TGI [17] was > 100 µM, the CC50 [17, 31] was > 100 µM and the GI50 [18] was 2270 nM. The TGI [18] was > 100 µM, the CC50 [18, 31] was > 100 µM and the CC50 [19] was > 100 µM. The TGI [20] was > 100 µM, the CC50 [20, 31] was > 100 µM and the GI50 [21] was 1730 nM. For the same molecule, the TGI [21] was > 100 µM, the CC50 [21, 31] was > 100 µM and the TGI [22] was > 100 µM. For the same molecule, the CC50 [22, 31] was > 100 µM, the GI50 [23] was 5.8 µM and the LC50 (50% cell kill) [23] was > 100 µM. For the same molecule, the TGI [23] was > 100 µM, the GI50 [24] was 1290 nM and the CC50 [24, 31] was > 100 µM. For the same molecule, the GI50 [25] was 10 µM, the TGI [25] was > 100 µM and the CC50 [25, 31] was > 100 µM. The GI50 [26] was 619 nM, the TGI [26] was 34.1 µM and the CC50 [26, 31] was > 100 µM. For the same molecule, the TGI [27] was > 100 µM, the CC50 [27, 31] was > 100 µM and the TGI [28] was > 100 µM. The CC50 [28, 31] was > 100 µM, the GI50 [29] was 4.13 µM and the TGI [29] was > 100 µM. For the same molecule, the CC50 [29, 31] was > 100 µM, the GI50 [30] was 1790 nM and the TGI [30] was > 100 µM. The CC50 [30, 31] was > 100 µM.
